Compounds with a hit are over-represented: about 2.5% of the library has one in this group of screens.
TCR CD3 inh = human TCR-CD3 binding inhibition | AID 651800 | 0.37% of 360,000 active | inhibition, % at 9.4 µM | TAMRA-labeled TCR probe fluorescence, biochemical; in the data active = inhibition above about 19%;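 note: recombinant mutant TCR 2C K166C tagged with TAMRA read by polarization; 0% = receptor in buffer alone and 100% = receptor with positive control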
SIAE primary = human SIAE inhibition, primary screen; 0.69% of 370,000 active; inhibition, % at 9.66 µM; SIAE FP-Rh probe binding, fluorescence polarization; Q9HAT2; AID 1053197;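 active = inhibition above a cutoff: mean of compounds within the control limits plus 3 SD of those, cut at about 17% in these data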;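 note: 0% = plate median of compound wells and 100% = probe without SIAE protein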
ABHD4 inh = inhibits mouse alpha/beta hydrolase domain 4; Q8VD66; purified mABHD4, FP-Rh probe fluorescence polarization; inhibition, % at 8.92 µM; 0.54% of 370,000 active; AID 720543;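 active = inhibition exceeding the mean over every tested compound plus 3 SD, cut at about 30% in these data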;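 note: 0% = plate median of compound wells and 100% = S159A mutant with DMSO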
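Test system: mABHD4 protein; Read-out basis: % inhibition; Incubation: 45 min + 60 min at 25 °C; Repeats: single replicate; Technique: fluorescence polarization with parallel and perpendicular emission, 525/598 nm; Compound: 8.92 µM, single dose; Benchmarks: full inhibition S159A mutant plus DMSO, zero as sample-well median.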
rCAG RNA binder = binds r(CAG) RNA repeats; r(CAG) RNA repeat, TO-PRO-1 dye displacement fluorescence; 1.3% of 370,000 active; inhibition, % at 3 µM; AID 651821;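 active = inhibition above the plate cutoff, the mean of all test compounds on that plate plus 3 SD, cut at about 35% in these data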;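 note: 0% = DMSO alone and 100% = 100 µM mitoxantrone as full dye displacement; higher means more dye released from RNA so lower well fluorescence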
HTRA1 inh = inhibitors of human serine peptidase HTRA1; Q92743; recombinant HTRA1, FP-rhodamine activity-based probe, fluorescence polarization; inhibition, % at 5.96 µM; 0.5% of 340,000 active; AID 504803; in the data active = inhibition above about 36%;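 note: 0% = enzyme with DMSO and 100% = wells lacking enzyme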
Target sequence (Q92743 whole entry, looked up): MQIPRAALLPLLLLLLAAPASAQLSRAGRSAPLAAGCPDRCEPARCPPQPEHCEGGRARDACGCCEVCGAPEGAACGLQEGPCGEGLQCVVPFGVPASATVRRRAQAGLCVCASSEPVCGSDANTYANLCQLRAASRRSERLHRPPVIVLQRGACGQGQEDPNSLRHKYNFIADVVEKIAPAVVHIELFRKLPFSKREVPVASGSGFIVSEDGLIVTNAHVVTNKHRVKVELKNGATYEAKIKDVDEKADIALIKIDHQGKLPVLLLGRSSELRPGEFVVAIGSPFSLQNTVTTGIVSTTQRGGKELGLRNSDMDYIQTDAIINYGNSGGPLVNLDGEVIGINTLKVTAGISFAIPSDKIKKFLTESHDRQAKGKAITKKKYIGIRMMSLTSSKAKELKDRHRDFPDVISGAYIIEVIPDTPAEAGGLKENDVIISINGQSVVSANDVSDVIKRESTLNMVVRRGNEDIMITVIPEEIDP
rCAG bind conf = r(CAG) RNA repeat binding, confirmation; shares compounds with rCAG RNA binder; TO-PRO-1 dye displacement fluorescence; inhibition, % at 3 µM; 70% of 4,300 active; AID 652065;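 active = inhibition above a per-plate cutoff, the mean inhibition of sample wells plus 3 SD, cut at about 35% in these data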;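 note: loss of TO-PRO-1 fluorescence as compound displaces dye from 1x1 AA loop RNA; 0% = DMSO only wells and 100% = 100 µM mitoxantrone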
DNA CAG counter = DNA CAG dye complex inhibition counter-screen. 94% of 4,300 active. d(CAG) DNA oligo TO-PRO-1 dye displacement, fluorescence. shares compounds with rCAG RNA binder. inhibition, % at 3 µM. AID 652068;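 active = inhibition above its plate's cutoff, the mean test-well inhibition plus 3 SD, cut at about 4.8% in these data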;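 note: 0% = DNA dye mix with DMSO and 100% = 100 µM mitoxantrone; hits displace the dye from DNA and so lower well fluorescence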
DNA CAG DR = disrupts DNA CAG TO-PRO-1 complex in dose response; DNA CAG/GTC duplex TO-PRO-1 dye displacement fluorescence; 20% of 250 active; shares compounds with rCAG RNA binder; IC50, µM; AID 686960; in the data active = IC50 below about 10 µM
The depositor's hits bear a star; i = inactive; x = no result given.

SMILES | TCR CD3 inh | SIAE primary | ABHD4 inh | rCAG RNA binder | HTRA1 inh | rCAG bind conf | DNA CAG counter | others
CCn1c2ccccc2c2cc(NC(=O)COC(=O)c3ccc(C)cc3)ccc21 | x | 3 | 7 | 4 | x | x | x
Cc1ccc(CSc2nnc(-c3cccc(S(=O)(=O)N4CCOCC4)c3)n2CC(C)C)cc1 | 1 | 8 | 1 | 49* | -8 | 0 | 0
CC(OC(=O)c1cccs1)C(=O)Nc1nc(-c2ccccc2)cs1 (stereo unspecified) | 1 | -6 | -14 | 5 | -21 | x | x
O=C(CSc1ccc(-c2ccco2)nn1)N1CCCCCC1 | 9 | 2 | 2 | -1 | 4 | x | x
CC(=O)NC(c1ccc(F)c(F)c1)c1nc(-c2cccs2)cs1 (stereo unspecified) | 5 | 0 | 1 | 2 | x | x | x
Cc1cccc(OCC(=O)Nc2ccc(S(=O)(=O)Nc3onc(C)c3C)cc2)c1C | 5 | -1 | -3 | 41* | -3 | 26 | 6.5*
O=C(O)C(c1ccccc1)N1C(=O)/C(=C\c2ccc(-c3ccccc3Cl)o2)SC1=S (stereo unspecified) | 9 | 1 | 19 | 45* | -4 | 87* | 63*
O=C(O)c1ccc(CNS(=O)(=O)c2ccc3ccccc3c2)cc1 | -2 | 5 | 3 | 0 | -5 | x | x
COc1cccc(N(CC(=O)NCC2CCCO2)C(=O)CNS(=O)(=O)c2ccccc2)c1 (stereo unspecified) | 2 | -9 | -3 | -3 | 1 | x | x
O=c1c2ccccc2c(/C=N/NS(=O)(=O)c2ccccc2)c(O)n1-c1ccccn1 | -22 | -10 | -3 | 10 | 0 | x | x
Cc1[nH]n(-c2ccccc2)c(=O)c1C1(C(F)(F)F)C(=O)N(c2ccccc2)C2=C1C(=O)CC(C)(C)C2 (stereo unspecified) | -9 | 3 | 1 | 36* | -3 | 22 | 7.3*
CCOC(=O)CSc1nc2c(sc(=S)n2-c2ccccc2)c(=O)[nH]1 | -4 | 2 | 3 | 26 | 6 | x | x
Cc1ccc(S(=O)(=O)Oc2ccc(/C=C3\C(=N)N4N=C(S(C)(=O)=O)SC4=NC3=O)cc2)cc1 | 7 | -31 | 2 | 63* | -18 | 88* | 66*
CCOC(=O)c1csc(N)n1 | -2 | -2 | 0 | -3 | 2 | x | x
Cc1ccc(-c2csc(NC(=O)c3ccccc3Cl)c2C(=O)O)cc1 | 8 | -3 | -12 | 46* | -23 | 32 | 7.5*
Cc1cc(-c2csc(NC(=O)c3ccc(S(=O)(=O)N(C)C)cc3)n2)c(C)n1-c1ccccc1 | -11 | 2 | -11 | 24 | -2 | x | x
COc1cc2c(cc1OC)-c1nc3ccccc3c(=O)n1C(C)(C)C2 | 8 | 0 | -5 | -5 | -6 | x | x
O=C(CCN1C(=O)/C(=C/c2ccco2)SC1=S)Nc1ccc(O)cc1C(=O)O | -4 | -2 | 20 | 93* | 9 | 70* | 27* | DNA CAG DR=7.3*
COC(=O)c1c(NC(=O)/C=C/C(=O)O)sc(C)c1-c1ccc(C(C)C)cc1 | -5 | -2 | -2 | 52* | -25 | 51* | 16*
CCn1c(SCc2ccccc2)nnc1C1CCCCC1 | -2 | 2 | 1 | -1 | -1 | x | x
C=CCNC(=S)N1CCN(c2ccccc2Cl)CC1 | 2 | 7 | 1 | -3 | 0 | x | x
N#Cc1c(SC(C(=O)O)c2ccccc2)nc2c(c1-c1cccs1)CCCC2 (stereo unspecified) | -4 | -7 | 4 | 67* | -27 | 74* | 28* | DNA CAG DR=i
CC(=O)Nc1ccc(S(=O)(=O)Nc2cccc(C(=O)NC(C)(C)C)c2)cc1 | 1 | 4 | -6 | -1 | -6 | x | x
O=C(/C=C/c1ccco1)NC(=S)Nc1nc(-c2ccc3ccccc3c2)cs1 | -1 | -18 | -13 | 40* | -25 | 20 | 14*
O=C(OCc1c(-c2ccccc2)ncc2ccccc12)c1ccc(F)cc1 | 6 | 3 | -4 | -3 | -18 | x | x
SMILES | TCR CD3 inh | SIAE primary | ABHD4 inh | rCAG RNA binder | HTRA1 inh | rCAG bind conf | DNA CAG counter | others
O=c1cc(CSc2nnnn2-c2ccccc2)nc(Nc2ccc(F)cc2)[nH]1 | 3 | -12 | -19 | 43* | -38 | 43* | 15*
N=C1/C(=C\c2ccc(-c3cc(Cl)cc(Cl)c3)o2)C(=O)N=C2SC=C(c3ccccc3)N12 | 0 | -2 | -11 | 37* | -13 | 38* | 22*
Cc1ccc(S(=O)(=O)N2[C@@H](c3ccc(F)cc3)C(C(=O)O)=CC[C@H]2c2cccs2)cc1 | -1 | -1 | 4 | 43* | -9 | 37* | 9.9*
NC(c1csc(NC(=O)Nc2ccccc2)n1)C1CCCCC1 (stereo unspecified) | -4 | -6 | 0 | 42* | x | 24 | 4.8*
O=C(CCCN1C(=O)/C(=C\c2ccco2)SC1=S)Nc1ccc2ccccc2c1 | -10 | -1 | -18 | 31 | -21 | x | x
O=C(Nc1ccccc1C(=O)O)c1cccc(NC(=O)c2ccc(Br)o2)c1 | 2 | -16 | -40 | 45* | -16 | 40* | 7.8*
Cc1cc(C)n2c(SC/C(O)=C(\C#N)c3nc4ccccc4[nH]3)nnc2n1 | 13 | 5 | 20 | 37* | 28 | 37* | 17*
COc1cc(/C=N/NS(=O)(=O)c2ccc3ccccc3c2)ccc1OCc1ccc(C(=O)O)cc1 | -1 | -9 | -4 | 48* | -13 | 40* | 11*
COc1ccccc1/C=C/C=N/Nc1cccc(C(=O)O)c1 | -2 | 4 | 16 | 36* | 6 | 37* | 9.3*
COc1ccccc1N1CCN(C(=O)Cc2c(C(=O)O)[nH]c3ccc(Cl)cc23)CC1 | 3 | 5 | 0 | 39* | 8 | 42* | 11*
CCCCC(=O)Nc1c2c(nn1-c1ccc(C)cc1)CS(=O)(=O)C2 | 1 | 2 | 6 | -1 | 8 | x | x
Cc1ccc(S(=O)(=O)NC(=O)c2ccc(-c3ccc(C)c4ccccc34)o2)cc1 | 2 | -13 | -26 | 77* | -70 | 73* | 28* | DNA CAG DR=8.4*
Nc1[nH]n2c(=O)c3c(nc2c1N=Nc1ccccc1)CCCC3 | 7 | -2 | 21 | 35* | 13 | 8 | 3
COc1ccc([N+](=O)[O-])cc1-c1[nH]c(-c2ccc(C(=O)O)cc2)nc1-c1ccccc1 | 5 | -5 | -5 | 55* | -11 | 48* | 16*
N#CC(/C(=N/S(=O)(=O)c1cccs1)c1ccccc1)c1nc2ccccc2[nH]1 (stereo unspecified) | 2 | 2 | 1 | 42* | -8 | 23 | 4
Cc1ccc(-c2csc(NC(=O)/C=C/c3ccco3)c2C(=O)O)cc1 | 5 | 4 | 5 | 58* | -8 | 36* | 9.6*
